Laboratory results as given in ChEMBL document CHEMBL3525975, “Acetylenic linkers in lead compounds: a study of the stability of the propargyl-linked antifolates” (Drug Metab Dispos, 2012).
Values after ≈ are worked out from the molar mass of the structure shown. Each block holds one compound with its values, some of them ahead of it.

Key:
Liver [1] = assay: Drug level in mouse liver microsomes treated with 10 ug/ml 6-ethyl-5-(3-(3-methoxy-5-(pyridin-4-yl)phenyl)prop-1-ynyl)pyrimidine-2,4-diamine by LC-MS/MS method; type: ADME
Outline: (§1)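 Compound at 10 μg/ml incubated 2 h with mouse liver microsomes (0.5 mg/ml protein, 37°C) in 0.1 M potassium phosphate pH 7.4 with 200 μg/ml HPMC and an NADPH-regenerating system. Controls were DMSO alone and reactions quenched with ACN immediately after adding microsomes. Reactions were stopped with equal volume ice-cold ACN, centrifuged, solid-phase purified and analysed by LC-MS/MS. Metabolite share = metabolite AUC / total metabolite AUC in the same injection.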

Liver [2] = assay: Drug level in mouse liver microsomes treated with 10 ug/ml 6-ethyl-5-(3-(2-methoxy-5-(pyridin-4-yl)phenyl)but-1-ynyl)pyrimidine-2,4-diamine by LC-MS/MS method; type: ADME; outline: as §1
Dihydrofolate reductase = Dihydrofolate reductase (Staphylococcus aureus, UniProt P0A017); assay: Inhibition of Staphylococcus aureus DHFR assessed as reduction in rate of NADPH consumption
Outline: (§2)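 DHFR activity followed as NADPH consumption at 340 nm over 5 min. Pure enzyme at limiting concentration, 100 μM NADPH, 1 mM dihydrofolate. Buffer: 50 mM KCl, 10 mM 2-mercaptoethanol, 0.5 mM EDTA, 1 mg/ml BSA. Run in triplicate.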

[3] = Kinetic solubility of the compound; type: physicochemical; conditions: read-out: Kinetic_solubility
Outline: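 20 or 40 mM DMSO stocks diluted into filtered water with or without 200 μg/ml methylcellulose. Centrifuged, held 30 min at room temperature, then reversed-phase HPLC (50% ACN / 50 mM potassium phosphate pH 7.0, isocratic). Solubility taken as the highest concentration where absorbance stays linear with log concentration.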

[4] = Drug metabolism in mouse liver microsomes assessed as demethylation at 5 ug/ml after 1 hr at 37 degC by reverse phase HPLC method; type: ADME
[5] = Stability in water at 5 ug/ml after 24 hrs at 37 degC by reverse phase HPLC method; type: physicochemical; conditions: buffer
Outline: (§3)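 Compounds incubated 24 h at 37°C in the stated fluid containing 200 μg/ml HPMC. Samples taken before and after incubation, quenched with equal volume ice-cold ACN, centrifuged and the supernatant run on reversed-phase HPLC. Stability = AUC after / AUC before incubation.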

[6] = Stability in pH 1.2 simulated gastric fluid at 5 ug/ml after 24 hrs at 37 degC by reverse phase HPLC method; type: ADME; conditions: simulated gi fluid, pH 1.2, 24 h; outline: as §3
[7] = Stability in mouse liver microsomes assessed as parent compound remaining at 5 ug/ml after 1 hr at 37 degC by reverse phase HPLC method; type: ADME; conditions: read-out: Stability
Outline: (§4)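 Mouse liver microsomes (0.5 mg/ml) in 0.1 M potassium phosphate pH 7.4 with 200 μg/ml HPMC, 37°C. NADPH-regenerating system: 1.3 mM NADP+, 3.3 mM glucose 6-phosphate, 0.5 U/ml G6P dehydrogenase, 3.3 mM MgCl2. Final compound concentration 5 μg/ml; start by adding microsomes. Controls: DMSO, and compound without microsomes. Quench with ice-cold ACN, solid-phase cleanup, reversed-phase HPLC. Result is percent parent remaining vs pre-incubation. Half-life from the single time point, assuming first-order kinetics.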

[8] = Half life in mouse liver microsomes at 5 ug/ml at 37 degC by reverse phase HPLC method; type: ADME; outline: as §4
[9] = Stability in pH 7.4 simulated intestinal fluid at 5 ug/ml after 24 hrs at 37 degC by reverse phase HPLC method; type: ADME; conditions: simulated gi fluid, pH 7.4, 24 h; outline: as §3
[10] = Drug metabolism in mouse liver microsomes assessed as 4-(3-(3-(2,4-diamino-6-ethylpyrimidin-5-yl)prop-2-ynyl)-4-methoxyphenyl)pyridine 1-oxide formation at 10 ug/ml by LC-MS/MS method; type: ADME; outline: as §1
[11] = Drug metabolism in mouse liver microsomes assessed as 2-(3-(2,4-diamino-6-ethylpyrimidin-5-yl)prop-2-ynyl)-4-(pyridin-4-yl)phenol formation at 10 ug/ml by LC-MS/MS method; type: ADME; outline: as §1
Liver [12] = assay: Drug level in mouse liver microsomes treated with 10 ug/ml 6-ethyl-5-(3-(2-methoxy-5-(pyridin-4-yl)phenyl)prop-1-ynyl)pyrimidine-2,4-diamine by LC-MS/MS method; type: ADME; outline: as §1
Liver [13] = assay: Drug level in mouse liver microsomes treated with 10 ug/ml 5-(3-(3-methoxy-5-(pyridin-4-yl)phenyl)but-1-ynyl)-6-methylpyrimidine-2,4-diamine by LC-MS/MS method; type: ADME; outline: as §1
[14] = Drug metabolism in mouse liver microsomes assessed as 4-(3-(4-(2,4-diamino-6-methylpyrimidin-5-yl)but-3-yn-2-yl)-5-methoxyphenyl)pyridine 1-oxide at 10 ug/ml by LC-MS/MS method; type: ADME; outline: as §1
[15] = Drug metabolism in mouse liver microsomes assessed as 3-(4-(2,4-diamino-6-methylpyrimidin-5-yl)but-3-yn-2-yl)-5-(pyridin-4-yl)phenol formation at 10 ug/ml by LC-MS/MS method; type: ADME; outline: as §1
[16] = Drug metabolism in mouse liver microsomes assessed as 4-(3-(4-(2,4-diamino-6-ethylpyrimidin-5-yl)but-3-yn-2-yl)-4-methoxyphenyl)pyridine 1-oxide formation at 10 ug/ml by LC-MS/MS method; type: ADME; outline: as §1
[17] = Drug metabolism in mouse liver microsomes assessed as 2-(4-(2,4-diamino-6-ethylpyrimidin-5-yl)but-3-yn-2-yl)-4-(pyridin-4-yl)phenol formation at 10 ug/ml by LC-MS/MS method; type: ADME; outline: as §1
[18] = Inhibition of Candida glabrata DHFR; design: species or system Nakaseomyces glabratus; outline: as §2
Liver [19] = assay: Drug level in mouse liver microsomes treated with 10 ug/ml 6-ethyl-5-(3-(3-methoxy-5-(pyridin-4-yl)phenyl)but-1-ynyl)pyrimidine-2,4-diamine by LC-MS/MS method; type: ADME; outline: as §1
[20] = Drug metabolism in mouse liver microsomes assessed as 3-(4-(2,4-diamino-6-ethylpyrimidin-5-yl)but-3-yn-2-yl)-5-(pyridin-4-yl)phenol formation at 10 ug/ml by LC-MS/MS method; type: ADME; outline: as §1
[21] = Drug metabolism in mouse liver microsomes assessed as 4-(3-(4-(2,4-diamino-6-ethylpyrimidin-5-yl)but-3-yn-2-yl)-5-methoxyphenyl)pyridine 1-oxide formation at 10 ug/ml by LC-MS/MS method; type: ADME; outline: as §1
Staphylococcus aureus = assay: Antimicrobial activity against Staphylococcus aureus; type: functional

Drug metabolism (Liver [2]): metabolite_detected
IC50 (Dihydrofolate reductase): 45 nM
Compound: CCc1nc(N)nc(N)c1C#CC(C)c1cc(-c2cc[n+]([O-])cc2)ccc1OC (configuration not stated)

solubility kinetic [3]: > 80 µg/mL
Compound: COc1cc(C(C)C#Cc2c(C)nc(N)nc2N)cc(N2CCOCC2)c1 (configuration not stated)

Drug metabolism (Liver [12]): metabolite_detected
Compound: CCc1nc(N)nc(N)c1C#CCc1cc(-c2ccncc2)ccc1O

Drug metabolism (Liver [13]): metabolite_detected
Compound: Cc1nc(N)nc(N)c1C#CC(C)c1cc(O)cc(-c2ccncc2)c1 (configuration not stated)

Drug metabolism [14]: metabolite_detected
Drug metabolism [15]: metabolite_detected
Drug metabolism [4]: 15.9%
Stability [5]: Stable
Stability [6]: Stable
remaining at 1 h, 5 ug/ml [7]: 33.7%
half-life at 5 ug/ml [8]: 38 min
Stability [9]: Stable
Compound: COc1cc(-c2ccncc2)cc(C(C)C#Cc2c(C)nc(N)nc2N)c1 (configuration not stated)

half-life at 5 ug/ml [8]: 65 min
Drug metabolism [16]: metabolite_detected
Drug metabolism [17]: metabolite_detected
Compound: CCc1nc(N)nc(N)c1C#CC(C)c1cc(-c2ccncc2)ccc1OC (configuration not stated)

IC50 [18]: 0.5 nM
Compound: COc1cc(-c2cc(C)cc(C)c2)cc(C(C)C#Cc2c(C)nc(N)nc2N)c1 (configuration not stated)

Drug metabolism (Liver [19]): metabolite_detected
Compound: CCc1nc(N)nc(N)c1C#CC(C)c1cc(OC)cc(-c2cc[n+]([O-])cc2)c1 (configuration not stated)

Second part, the compound before the results:

Compound: CCc1nc(N)nc(N)c1C#CCc1cc(O)cc(-c2ccncc2)c1
Drug metabolism (Liver [1]): metabolite_detected

Compound: CCc1nc(N)nc(N)c1C#CCc1cc(-c2ccncc2)ccc1OC
Drug metabolism [4]: 19.7%
Stability [5]: Stable
Stability [6]: Stable
remaining at 1 h, 5 ug/ml [7]: 26.5%
half-life at 5 ug/ml [8]: 31 min
Stability [9]: Stable
Drug metabolism [10]: metabolite_detected
Drug metabolism [11]: metabolite_detected

Compound: COc1cc(-c2cc[n+]([O-])cc2)cc(C(C)C#Cc2c(C)nc(N)nc2N)c1 (configuration not stated)
Drug metabolism (Liver [13]): metabolite_detected

Compound: CCc1nc(N)nc(N)c1C#CCc1cc(OC)cc(-c2cc[n+]([O-])cc2)c1
Drug metabolism (Liver [1]): metabolite_detected

Compound: CCc1nc(N)nc(N)c1C#CC(C)c1cc(O)cc(-c2ccncc2)c1 (configuration not stated)
Drug metabolism (Liver [19]): metabolite_detected

Compound: CCc1nc(N)nc(N)c1C#CC(C)c1cc(OC)cc(-c2ccncc2)c1 (configuration not stated)
Drug metabolism [20]: metabolite_detected
Drug metabolism [4]: 28%
Stability [5]: Stable
Stability [6]: Stable
remaining at 1 h, 5 ug/ml [7]: 29.2%
half-life at 5 ug/ml [8]: 34 min
Stability [9]: Stable
Drug metabolism [21]: metabolite_detected

Compound: COc1cc(-c2ccccc2)cc(C(C)C#Cc2c(C)nc(N)nc2N)c1 (configuration not stated)
solubility kinetic [3]: 20 µg/mL (≈ 55.8 µM)
IC50 (Dihydrofolate reductase): 61 nM
MIC (Staphylococcus aureus): 0.72 µg/mL (≈ 2.01 µM)

Compound: CCc1nc(N)nc(N)c1C#CC(C)c1cc(OC)cc(N2CCOCC2)c1 (configuration not stated)
solubility kinetic [3]: > 80 µg/mL
IC50 (Dihydrofolate reductase): 26 nM

Compound: COc1cc(C(C)C#Cc2c(C)nc(N)nc2N)cc(N2CCNCC2)c1 (configuration not stated)
solubility kinetic [3]: 60 µg/mL (≈ 164 µM)
IC50 (Dihydrofolate reductase): 130 nM
MIC (Staphylococcus aureus): 91.5 µg/mL (≈ 250 µM)

Compound: CCc1nc(N)nc(N)c1C#CCc1cc(OC)cc(-c2ccncc2)c1
Drug metabolism [4]: 6.3%
Stability [5]: Stable
Stability [6]: Stable
remaining at 1 h, 5 ug/ml [7]: 0%
half-life at 5 ug/ml [8]: < 10 min
Stability [9]: Stable
